Source: PubChem (several laboratories)
The list is not random: actives were taken first. Their share in the collection is about 1.3%.
FAS TE block = FAS thioesterase (human) inhibition. P49327. actives 0.67% (n = 360,000). recombinant FAS-TE, OMFH fluorogenic substrate, fluorescence endpoint. inhibition, % at 15 µM. AID 602261;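 active = compounds whose normalised, plate-corrected inhibition of enzyme fluorescence in the single-dose primary screen is 50% or more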;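 also: 0% = DMSO with enzyme and 100% = substrate without enzyme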
MT1-MMP act inh = MT1-MMP (human) activation inhibition; actives 0.061% (n = 360,000); P50281; GFP/RFP ratio change, % at 20 µM; HT1080 RFP-PRO-GFP cells, GFP/RFP ratio fluorescence, overnight; percent of plate control window, DMSO zero;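 active = GFP/RFP ratio change of at least 30% with cell ATP level not reduced by more than half and red fluorescence within 50% of control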
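Compound: 20 µM single dose, 1% DMSO / System: HT1080 RFP-PRO-GFP cells / Controls: DMSO and RFP-L50D-GFP cell wells / Read-out basis: GFP/RFP fluorescence ratio / Schedule: overnight compound exposure at 37 °C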
DAGLB inh = diacylglycerol lipase beta (human) inhibition; inhibition, % at 5.17 µM; Q8NCG7; actives 0.059% (n = 340,000); AID 504411; HEK293T DAGLB membrane lysate, EnzChek fluorogenic substrate; in the data active = inhibition above about 34%;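 also: 0% = enzyme with vehicle and 100% = wells lacking enzyme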
iPSC survival up = increases survival of single human iPS cells | hiPSC single-cell survival, ATPlite luminescence; 100% = ROCK inhibitor wells, 0% = DMSO | survival enhancement, % at 20 µM | actives 0.044% (n = 360,000); in the data active = survival enhancement above about 18%;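 also: cells exposed to compounds for 16 hours before the ATP read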
SKN-1 inh = C. elegans SKN-1 inhibition; C. elegans VP596 Pgst-4::GFP/RFP ratio, acrylamide-induced, 24 h; inhibition, % at 21.8 µM; actives 0.49% (n = 360,000); AID 624304;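 active = interference check ratio from 0.5 to 1.5 plus GFP to RFP signal ratio inhibition reaching or exceeding a fixed threshold, cut at about 30% in these data, passing the limit was not always enough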
FAS-TE conf = confirmation of human fatty acid synthase thioesterase inhibitors | shares compounds with FAS TE block | recombinant FAS-TE, OMFH fluorogenic substrate, fluorescence | inhibition, % at 15 µM | actives 45% (n = 2,300);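 active = compounds inhibiting the enzyme by at least 50% at 15 µM in any one of the replicates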;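 also: 0% = enzyme with DMSO only and 100% = wells lacking enzyme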
* marks the source's active call; other numbers are inactive results; . = no result shown.

SMILES	FAS TE block	MT1-MMP act inh	DAGLB inh	iPSC survival up	SKN-1 inh	FAS-TE conf
CC(=O)Nc1ccc(NC(=O)c2ccccc2S(=O)(=O)c2ccccc2[N+](=O)[O-])cc1	-6	4	2	4	0	.
COc1ccccc1CNC(=O)COC(=O)c1cc([N+](=O)[O-])ccc1N1CCOCC1	79*	-1	3	0	-13	90*
Cc1ccc([C@H]2C[C@H](O)[C@@H](n3cc(C4CC4)nn3)CN2C(=O)C2CCCCC2)cc1	-7	4	-3	0	8	.
COc1ccc(-n2cnc3c(sc4nc(N5CCOCC5)c5c(c43)CCCC5)c2=O)cc1	63*	-9	-3	0	-5	5
Cc1nc(C(F)(F)F)ccc1C(=O)N1CCC1(C)C(=O)NS(C)(=O)=O (centres undefined)	-7	-2	.	-2	7	.
CN(C)CC#Cc1cccc(-c2nc(C(=O)O)cc3c2[C@@H](CCO)N(S(=O)C(C)(C)C)C3)c1 (some centres undefined)	-6	1	.	5	14	.
COc1ccc(-c2cc(C(=O)Nc3nc4c(C)cccc4s3)c3ccccc3n2)cc1OC	68*	-44	-4	-1	5	13
O=C(NNc1nc(-c2ccccc2)c2cc(Br)ccc2n1)c1ccc(S(=O)(=O)N2CCOCC2)cc1	80*	-2	-3	2	4	20
COc1ccc(C(=O)OCC(=O)NCc2ccc3c(c2)OCO3)cc1[N+](=O)[O-]	50*	-2	3	-3	1	1
O=C(Cn1cc(CNC(=O)C2CCCCC2)nn1)Nc1cc(C(F)(F)F)ccc1Cl	-2	5	-1	3	17	.
COc1ccc(/C=C(\NC(=O)c2ccc([N+](=O)[O-])cc2)C(=O)NCCN2CCOCC2)cc1	64*	0	-1	0	-19	73*
O=C(c1ccccc1)N(C(=O)c1ccccc1)c1ncnc2c1C(c1ccccc1)c1c(ccc3ccccc13)O2 (centres undefined)	62*	-9	4	0	-21	9
OC[C@@H]1CN(Cc2ccc(Cl)cc2)C[C@H](n2cnc3c(NC4CC4)ncnc32)O1	-6	2	.	2	-6	.
CCCc1nc2cc(C)c(Br)c(C)n2c1Cc1ccsc1	14	-4	.	-1	-1	.
Nc1ccc2oc(-c3ccccn3)nc2c1	-12	3	2	-4	-2	.
COc1ccccc1C(=O)COC(=O)c1cc(S(=O)(=O)N2CCCCC2)ccc1N1CCOCC1	38	-3	1	0	7	.
COCCNC(=O)C1CCCN(C(=O)c2ccc3ccccc3n2)CC1 (centres undefined)	-9	1	.	-2	13	.
Cc1[nH]c2ccccc2c1-c1csc(N)n1	-3	9	-1	0	-19	.
COc1cc(/C=N/NC(=O)c2cc[n+]([O-])cc2)ccc1O	-3	-5	3	0	17	.
CC[C@H](C)[C@H]1O[C@]2(CC[C@@H]1C)C[C@@H]1C[C@@H](CC=C(C)[C@@H](O[C@H]3C[C@H](OC)[C@@H](O[C@H]4C[C@H](OC)[C@@H](O)[C@H](C)O4)[C@H](C)O3)[C@@H](C)C=CC=C3CO[C@@H]4[C@H](O)C(C)=C[C@@H](C(=O)O1)[C@]34O)O2	54*	-23	3	2	19	15
N#Cc1cccnc1N1CCN(C(=O)c2cccc3c2C(=O)c2ccc(Cl)cc2S3(=O)=O)CC1	26	3	1	-7	11	.
O=C1NC[C@@H](CCCCN2C[C@H](Cc3ccccc3)N(CCc3ccc(O)cc3)C(=O)C2=O)N(Cc2ccccc2)C1=O	-8	2	.	0	2	.
c1ccc(-c2noc(-c3cccnc3)n2)cc1	-4	-3	-6	0	11	.
COc1ccccc1N1CN(S(=O)(=O)c2ccc(C)cc2)c2nc3ccccc3nc21	57*	-1	-2	-1	6	24
Cc1ccc2nc(NC(=O)C3CCN(S(=O)(=O)c4cccs4)CC3)sc2c1	68*	0	-2	9	14	30
SMILES	FAS TE block	MT1-MMP act inh	DAGLB inh	iPSC survival up	SKN-1 inh	FAS-TE conf
CC(=O)Nc1cccc(-c2ccnc3c2CC(C(=O)NCc2ccc(N(C)C)cc2)O3)c1 (centres undefined)	0	4	.	-1	7	.
Cc1ccc(S(=O)(=O)Cn2nnnc2C(C(C)C)N2CCN(c3nc4ccccc4s3)CC2)cc1 (centres undefined)	60*	-10	-3	-2	9	41
COc1ccc([N+](=O)[O-])cc1C(=O)Nc1ccc(Cc2ccncc2)cc1	60*	1	-5	0	-2	54*
O=C(NC1CCCCC1)C1CC(=O)N(c2cccc([N+](=O)[O-])c2)C1 (centres undefined)	80*	-1	1	-4	7	84*
NC(=O)[C@@H]1CC2(CC(c3cccc(NC(=O)CC(c4ccccc4)c4ccccc4)c3)=NO2)CN1C(=O)COc1ccc(Cl)cc1 (some centres undefined)	60*	5	1	-1	9	17
O=C(OCc1ccc([N+](=O)[O-])cc1)c1cc([N+](=O)[O-])ccc1N1CCOCC1	80*	-5	4	0	-11	76*
O=C(c1ccco1)N1CCN(C2CN(Cc3cn(Cc4ccccc4C(F)(F)F)nn3)S(=O)(=O)C2)CC1 (centres undefined)	-10	1	.	0	0	.
CC1(C(=O)NS(=O)(=O)c2ccc(C#N)cc2)CCN1C(=O)C1(c2ccccc2)CCCC1 (centres undefined)	9	-12	.	1	17	.
CCCSC1=C(C#N)C(c2ccc(OC)cc2)C2=C(CC(C)(C)CC2=O)N1 (centres undefined)	7	-15	-2	0	7	.
CCOC(=O)c1nc(NNC(=O)c2ccc([N+](=O)[O-])cc2)sc1C	53*	0	21	0	10	29
O=C(NCc1ccc2c(c1)OCO2)c1ccc(C2SCC(=O)N2Cc2ccco2)cc1 (centres undefined)	59*	9	2	-1	2	50*
CCn1c2ccccc2c2cc(NC(=O)COC(=O)c3cc(OC)c(OC)cc3OC)ccc21	64*	-4	0	0	1	30
COc1ccccc1N(CC(=O)NCC1CCCO1)C(=O)CNS(=O)(=O)c1ccccc1 (centres undefined)	-4	0	1	0	-1	.
Cc1ccc(S(=O)(=O)N2CCOCC2)cc1C(=O)NCCN1C(=O)S/C(=C\c2ccccc2Cl)C1=O	56*	-1	1	3	9	31
Fc1cccc(Cl)c1/C=C/c1cnc2ccccc2n1	12	-5	-3	1	20	.
NC(Cc1ccc(C(F)(F)F)cc1)c1csc(Nc2ccc(C(=O)NCc3ccco3)cn2)n1 (centres undefined)	3	-2	.	-2	10	.
COc1cccc(NC(=O)CN2C(=O)COc3ccc(S(=O)(=O)N4CCC(C)CC4)cc32)c1	61*	-4	-1	0	20	66*
